Screens as filed in PubChem.
Most compounds without a hit are left out; they make up all but 2.7% or so of the library.
VIM-2 inh: blocks Pseudomonas aeruginosa VIM-2 metallo-beta-lactamase. purified VIM-2, nitrocefin hydrolysis, epi-absorbance fluorescence. inhibition, % at 5.6 µM. hit rate 0.89% among 290,000. AID 1527;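 active = inhibition above the mean of all tested compounds plus 3 SD, cutoff set per screening run, cut at about 7.5% in these data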;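 also: red hydrolysis product quenches plate fluorescence so inhibitors raise well fluorescence; 0% = enzyme with DMSO and 100% = DMSO without enzyme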
PfM18AAP inh-1: blocks P. falciparum M18 aspartyl aminopeptidase; inhibition, % at 7.35 µM; hit rate 1.2% among 290,000; recombinant PfM18AAP, H-Glu-NHMec fluorogenic cleavage; AID 1822;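 active = inhibition above the campaign mean inhibition over all tested compounds plus 3 SD, cut at about 28% in these data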;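 also: 0% = plate median of test compound wells and 100% = 2 mM ZnCl2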
IMP-1 inh: inhibitors of Pseudomonas aeruginosa IMP-1 metallo-beta-lactamase; inhibition, % at 5.6 µM; hit rate 0.45% among 290,000; purified IMP-1, nitrocefin hydrolysis, epi-absorbance fluorescence;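 active = inhibition above the mean plus 3 SD of all compounds in the same screening run, cut at about 4.5% in these data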;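 also: 0% = IMP-1 with DMSO and 100% = DMSO wells lacking enzyme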
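Assay system: purified recombinant IMP-1 beta-lactamase. Input: IMP-1 0.2 nM before substrate addition. Buffer or medium: Zinc- and detergent-supplemented HEPES buffer, pH 7.1. Schedule: 25 °C, 15 min preincubation, 25 min reaction. Signal: Epi-absorbance fluorescence, 480 nm excitation, 530 nm emission. Evaluation: percent inhibition from optical density relative to buffer-blank wells.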
CTSL1 counter-1: cathepsin L1 inhibition, PFM18AAP counter-screen | recombinant F. hepatica cathepsin L1, Z-Leu-Arg-MCA fluorescence | inhibition, % at 5.96 µM | hit rate 0.49% among 300,000;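 active = inhibition above the mean of all tested compounds plus 3 SD, set per screening campaign, cut at about 17% in these data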;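 also: 0% = plate median of test compound wells and 100% = 1 µM Z-Phe-Ala-diazomethylketone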
PfM18AAP inh-2: confirmation of Plasmodium falciparum M18 aspartyl aminopeptidase inhibitors; inhibition, % at 7.35 µM; shares compounds with PfM18AAP inh-1; hit rate 28% among 2,400; recombinant PfM18AAP, H-Glu-NHMec fluorogenic cleavage;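 active = mean inhibition over replicate wells above the hit cutoff set for the earlier primary screen, cut at about 29% in these data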;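 also: 0% = median of test compound wells and 100% = 2 mM ZnCl2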
CTSL1 counter-2: counter-screen for PFM18AAP inhibitors: confirmation of human cathepsin L inhibitors; shares compounds with PfM18AAP inh-1; purified cathepsin L1, Z-Leu-Arg-MCA fluorescence; inhibition, % at 5.96 µM; 2,400 tested, under 10 active;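 active = average inhibition across replicates above the hit cutoff set in the earlier primary screen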;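 also: 0% = median of test compound wells and 100% = Z-Phe-Ala-diazomethylketone 1 µM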
Target sequence (P07711 whole entry, looked up): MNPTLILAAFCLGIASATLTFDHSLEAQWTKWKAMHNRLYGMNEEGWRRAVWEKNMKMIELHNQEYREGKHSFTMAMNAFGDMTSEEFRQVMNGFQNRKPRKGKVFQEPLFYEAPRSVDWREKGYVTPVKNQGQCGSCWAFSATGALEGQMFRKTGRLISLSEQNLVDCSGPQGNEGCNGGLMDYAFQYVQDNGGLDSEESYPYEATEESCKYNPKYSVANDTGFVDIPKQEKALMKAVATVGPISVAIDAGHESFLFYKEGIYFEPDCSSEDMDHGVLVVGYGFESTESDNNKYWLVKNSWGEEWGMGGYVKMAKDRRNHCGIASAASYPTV
* = called active by the depositor; x = no result shown; ! = not confirmed by another sample.

SMILES | VIM-2 inh | PfM18AAP inh-1 | IMP-1 inh | CTSL1 counter-1 | PfM18AAP inh-2 | CTSL1 counter-2
O=C(Nc1ccc(Cl)c(Cl)c1)Nn1cnnc1 | 0.5 | 76.5* | -1.7 | x | 70.8* | -1.2
N#Cc1c(/N=C/c2cccs2)sc2c1CCCCC2 | -0.6 | 34.1* | -1.9 | 7.6 | -23.4 | 7.3
Fc1ccc(CNc2ccc(CNc3ncn[nH]3)cc2)cc1 | -2.6 | 32.0* | -3.2 | x | -25.6 | -0.6
CN(C)C(=O)/C(=C/c1ccc(-c2cccc([N+](=O)[O-])c2)o1)NC(=O)c1ccccc1 | 6.2 | -6.7 | -5.3 | 3.2 | x | x
O=C(CSc1ccc(Br)cc1)NCC(c1ccco1)N1CCCCC1 (configuration not stated) | x | x | x | 4.3 | x | x
Nc1cc(-c2ccccc2)ccc1O | -1.4 | 35.1*! | -2.7 | -2.0 | 15.2 | -3.2
Cc1ccc(-c2nnn(CC(=O)N(CC(=O)NC3CCCC3)c3cnc4ccccc4c3)n2)o1 | 0.8 | 43.8* | -1.9 | -0.3 | -36.4 | 4.0
Cc1cc(O)c2c(c1)C(=O)c1cccc(O)c1C2=O | -2.1 | 6.7 | 0.2 | x | x | x
O=C(Nn1cnnc1)c1cc([N+](=O)[O-])cc([N+](=O)[O-])c1 | -1.0 | 45.5* | -1.6 | 1.0 | 49.3* | -2.9
N#C/C(=C\c1cccs1)c1nc2ccccc2[nH]1 | -2.5 | 0.5 | -1.8 | 2.4 | x | x
COc1ccc(C2=Nc3ccccc3OC2)cc1 | -2.8 | 39.1* | -2.7 | -1.3 | -26.0 | -1.3
COc1ccc(-c2cc(-c3ccccc3)nc(NN)n2)cc1OC | -3.8 | 33.8* | -3.9 | 7.3 | 5.3 | 3.0
COc1cc(C(=O)O)c2c(c1C)OC(=O)c1c(C)cc(O)c(C=O)c1O2 | x | x | x | -1.5 | x | x
COc1cc(-c2c(C#N)c(N)nc3[nH]c(=S)[nH]c(=O)c23)ccc1O | -1.6 | 33.3* | -0.9 | 6.2 | 20.8 | 6.7
O=C1C2C3C=CC(CC3)C2C(=O)N1/N=C/c1ccc(O)c(O)c1 (configuration not stated) | -0.7 | 53.7* | -1.9 | 5.3 | 44.6* | -0.9
C=C(C)c1cccc(C(C)(C)NC(=O)N2CCN(C/C=C/c3ccccc3)CC2)c1 | -1.0 | 7.2 | -1.5 | -1.0 | x | x
N#Cc1ccc(-c2ccccc2)nc1SCC(=O)c1cc2ccccc2oc1=O | -0.7 | 33.7* | -2.8 | -3.1 | -19.0 | -1.4
CCOC(=O)/C=c1\s/c(=C\c2c(OCC)ccc3ccccc23)c(=O)n1CC(=O)NCC1CCCO1 (configuration not stated) | -1.3 | -9.7 | -4.2 | 4.1 | x | x
O=C(Oc1ccc2ccc(O)cc2c1)c1ccccc1Cl | -0.8 | -1.3 | -1.5 | x | x | x
CCSc1ccccc1C(=O)Nc1ccc(S(=O)(=O)NC(C)=O)cc1 | -1.0 | 32.0* | -2.5 | -2.3 | -33.4 | 5.1
CC(NC(=O)c1c(Cl)cnn1C)C1CCCO1 (configuration not stated) | -1.7 | 3.9 | -1.9 | 0.1 | x | x
NC(=O)Cc1c[nH]c2cccc(O)c12 | 1.2 | 47.0* | -1.0 | -0.3 | 12.4 | -4.6
N#CC/C(N)=N/Nc1nc2ccccc2nc1Cc1ccccc1 | -3.2 | 36.4* | -5.3 | -0.6 | 8.6 | -4.5
Cc1ccc(OCC(=O)Nn2cnnc2)c(Br)c1 | -2.6 | 66.2* | 1.7 | 1.8 | 56.6* | 4.5
O=C(c1ccc(Cl)cc1Cl)C1(n2cncn2)Oc2ccccc2C1O (configuration not stated) | -4.1 | 35.6* | -2.3 | -2.9 | 4.4 | -3.9
SMILES | VIM-2 inh | PfM18AAP inh-1 | IMP-1 inh | CTSL1 counter-1 | PfM18AAP inh-2 | CTSL1 counter-2
O=C(Cn1ccc2ccccc2c1=O)NCCC(=O)NC1CCN(Cc2ccccc2)CC1 | -2.6 | 1.4 | -2.0 | 0.7 | x | x
S=C1NC(c2ccccc2)N2C(=S)NC(c3ccccc3)N12 (configuration not stated) | -4.2 | 38.1* | -4.7 | 0.7 | -42.5 | -0.8
COc1ccc(OC(=O)c2ccc(OC)c(S(=O)(=O)N3CCOCC3)c2)cc1 | -0.9 | 1.9 | -3.6 | x | x | x
OCCN1CCN(C(=S)Nc2ccc(SC(F)F)cc2)CC1 | -1.0 | 2.7 | -3.3 | 0.1 | x | x
O=C1c2ccccc2C(=O)N1/N=C/c1ccc(O)c(O)c1 | -3.0 | 56.7* | -3.4 | 5.9 | 68.3* | 5.2
CCCc1cc(=O)[nH]c(SCC(=O)Nc2ccc([N+](=O)[O-])cc2C#N)n1 | -2.1 | 1.9 | -1.7 | 2.7 | x | x
O=C1CCCC2=C1C(c1ccc(O)c(O)c1)Nc1ccc3ncccc3c12 (configuration not stated) | -1.8 | 78.5* | -2.5 | 1.0 | 77.7* | 1.0
COc1ccc(C(=O)NCC(=O)N/N=C/c2ccco2)cc1OC | 1.9 | 43.6* | 2.0 | 0.5 | -53.8 | -5.9
O=C(CCN1C(=O)/C(=C/c2ccco2)SC1=S)Nc1ccc(O)cc1C(=O)O | -1.2 | 6.7 | -2.4 | x | x | x
COc1ccc(-n2nnc3c(SC(C(C)=O)C(=O)N(C)C)ncnc32)cc1 (configuration not stated) | -0.8 | 46.2* | -4.0 | -3.7 | 2.2 | -2.3
COc1ccccc1C(=O)NCCN1CCN(c2ccccc2)CC1 | -1.0 | 2.2 | -1.9 | -2.2 | x | x
O=S(=O)(Nc1ncn[nH]1)c1ccc2ccccc2c1 | -3.5 | 51.1* | -3.8 | -2.6 | 41.2* | -1.5
Cc1cccnc1NC(=S)Nc1ncccc1C | 1.1 | 1.2 | -1.3 | -1.1 | x | x
CCCOc1ccc(C2C(C(=O)/C=C/c3ccco3)=C(O)C(=O)N2CCN2CCOCC2)cc1OC (configuration not stated) | -2.2 | 33.1* | -2.3 | 7.0 | -37.6 | 0.8
Cc1nc2ccccc2nc1N/N=C/c1ccc(O)cc1 | 7.8* | 36.8* | -0.7 | 4.0 | 10.0 | -2.2
Cc1cc(NC(=O)NN2CCOCC2)nn1-c1c(Cl)cccc1Cl | -2.7 | -9.0 | -3.1 | 0.1 | x | x
C=CCNC(=S)NNc1nc2sc3c(c2c(=O)[nH]1)CC(C)(C)OC3 | -1.2 | 33.6* | -2.4 | 0.4 | 16.5 | 1.3
Cc1ccc(NS(=O)(=O)c2cc([N+](=O)[O-])ccc2NNC(=S)Nc2cc(C)ccc2C)c(C)c1 | 1.0 | 39.2* | -1.6 | 4.8 | 38.6* | 0.2
CCOC(=O)Cc1csc(NC(=O)CSc2nnc(-c3ccc(C)cc3)o2)n1 | -3.2 | 32.4* | -0.9 | 0.7 | -54.7 | -3.3
CCOc1cc(N2CCOCC2)c(OCC)cc1NC(=O)CN1CCC(Cc2ccccc2)CC1 | -1.6 | -8.0 | -0.4 | 4.2 | x | x
CC1CCCN(C(=O)c2nn(C)c3c2CSc2ccccc2-3)C1 (configuration not stated) | -2.0 | 42.0* | -2.2 | -0.5 | 2.3 | -0.5
COc1ccc(OC)c(S(=O)(=O)N(C)CC(=O)N2CCN(c3ccc(F)cc3)CC2)c1 | 0.6 | -1.6 | 0.2 | 8.3 | x | x
CC1(C)Cc2c(c(N3CCOCC3)nc3sc(C(N)=O)c(N)c23)CO1 | 1.6 | 43.3* | -0.4 | 5.0 | 11.3 | 3.1
CCOC(=O)C1=C(O)C(=O)N(CCCn2ccnc2)C1c1ccc(OC)cc1 (configuration not stated) | -2.2 | 5.3 | -3.3 | -5.1 | x | x
N#C/C(=C\c1cn[nH]c1-c1ccccc1)C(=O)NC1CCCCCC1 | 0.6 | -6.1 | -1.4 | 6.9 | x | x
COc1cc([N+](=O)[O-])ccc1NC(=O)C[n+]1cccc(C(C)=O)c1 | -1.4 | -5.4 | -0.2 | 2.5 | x | x
